Measured values: ChEMBL document CHEMBL1649306, “Arylimidamide DB766, a potential chemotherapeutic candidate for Chagas' disease treatment” (Antimicrob Agents Chemother, 2010)
pIC50: −log10 of the molar value. “And” between values parts separate entries of the source, which are not always exact repeats. Equal entries are not always repeated. The source made the active and inactive calls. No cut-off for these calls is given here.

Tests used:
[1] = test system: Trypanosoma cruzi; test: Antitrypanosomal activity against Trypanosoma cruzi Columbian bloodstream forms infected in C3H mouse assessed as decrease in parasite load at 50 mg/kg/day, po administered 5 days postinfection for 10 consecutive days measured after 41 days; type: functional, organism-based
How it was run: (§1)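 C3H/He mice infected i.p. with 10^3 or 5 × 10^3 Colombian strain bloodstream forms. Treated daily for 10 days with 0.1 ml i.p. or by gavage, reference drug given by gavage. Parasitemia measured by the Pizzi-Brener method; n ≥ 6 parasitemic mice per group.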

[2] = test system: Trypanosoma cruzi; test: Antitrypanosomal activity against Trypanosoma cruzi Y bloodstream forms infected in Swiss-Webster mouse assessed as decrease in cardiac parasite load at 100 mg/kg/day, ip administered 5 days postinfection for 10 alternate days measured after 14 days postinfection; type: functional, Heart; parameters: scale not given: the % may be the effect or the level left; conditions: route intraperitoneal
[3] = test system: Trypanosoma cruzi; test: Antitrypanosomal activity against Trypanosoma cruzi Y bloodstream forms infected in Swiss-Webster mouse assessed as decrease in parasite-induced cardiac inflammation in mouse at 100 mg/kg/day, ip administered 5 days postinfection for 10 alternate days measured after 14 days postinfection; type: functional, Heart; parameters: scale not given: the % may be the effect or the level left; conditions: route intraperitoneal
[4] = test system: Trypanosoma cruzi; test: Antitrypanosomal activity against Trypanosoma cruzi Columbian bloodstream forms infected in C3H mouse assessed as reduction in parasite-induced weight loss at 25 mg/kg/day, ip administered 5 days postinfection for 10 consecutive days measured after 120 days; type: functional, organism-based
How it was run: (§2)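 Body weight of infected, treated mice followed from 0 to 120 dpi.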

[5] = test system: Trypanosoma cruzi; test: Antitrypanosomal activity against Trypanosoma cruzi Columbian bloodstream forms infected in C3H mouse assessed as decrease in parasite load at 100 mg/kg/day, ip administered 5 days postinfection for 10 consecutive days measured after 31 days; type: functional; parameters: scale not given: the % may be the effect or the level left; conditions: route intraperitoneal; how it was run: as §1
[6] = Cardiotoxicity against Swiss-Webster mouse cardiomyocytes assessed as creatine kinase cardiac isotype level by MTT assay; type: toxicity, Heart, Cardiomyocyte; conditions: read-out: LC50 (the source's name)
How it was run: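 Embryonic cardiomyocytes from Swiss mice, uninfected, exposed to 0 to 96 μM in DMEM at 37°C. Viability followed by CK-MB released into culture supernatant, alongside light-microscopy checks of morphology and spontaneous contraction; assays at least three times in duplicate.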

[7] = test system: Trypanosoma cruzi; test: Antitrypanosomal activity against bloodstream forms of Trypanosoma cruzi CL after 24 hrs by light microscopy in presence of 50% mouse blood; type: functional, organism-based
How it was run: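 Bloodstream trypomastigotes kept at 4°C for 24 h in freshly isolated 50% mouse blood with serial dilutions (up to 32 μM). Motile live parasites counted in a Neubauer chamber by light microscopy; IC50 calculated as concentration reducing parasite number by 50%.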

[8] = test system: Trypanosoma cruzi; test: Antitrypanosomal activity against Trypanosoma cruzi Columbian bloodstream forms infected in C3H mouse assessed as decrease in parasite-induced cardiac inflammation at 100 mg/kg/day, ip administered 5 days postinfection for 10 consecutive days measured after 43 days; type: functional, Heart; parameters: scale not given: the % may be the effect or the level left; conditions: route intraperitoneal
How it was run: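 Male C3H/He mice infected i.p. with 5 × 10^3 Colombian strain bloodstream forms, given 100 mg/kg/day i.p. daily for 10 days. At 43 dpi, H&E-stained 3 μm heart sections scored for amastigote nests and infiltrates (>10 mononuclear cells) over at least 100 fields. Three sections each from at least three mice.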

[9] = test system: Trypanosoma cruzi; test: Antitrypanosomal activity against Trypanosoma cruzi Columbian bloodstream forms infected in C3H mouse assessed as survival of mouse at 100 mg/kg/day, po administered 5 days postinfection for 10 consecutive days measured after 31 days; type: functional
How it was run: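 Male C3H/He (H-2k) mice infected i.p. with 5 × 10^3 Colombian-strain bloodstream trypomastigotes; only parasitemia-positive mice grouped (n ≥ 6). DB766 100 mg/kg/day given i.p. (0.1 ml) or by gavage (0.1 ml), daily for 10 treatments. Parasitemia by Pizzi-Brener method; mortality checked daily, expressed as cumulative percentage.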

[10] = test system: Trypanosoma cruzi; test: Antitrypanosomal activity against Trypanosoma cruzi Y infected in Swiss-Webster mouse assessed as decrease in parasite-induced weight loss at 100 mg/kg/day, po administered 5 days post-infection for 10 consecutive days measured on day 120; type: functional, organism-based; how it was run: as §2
[11] = test system: Trypanosoma cruzi; test: Antitrypanosomal activity against bloodstream forms of Trypanosoma cruzi Y after 24 hrs by light microscopy in presence of 96% mouse blood; type: functional, organism-based
How it was run: (§3)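 Bloodstream trypomastigotes held at 4°C in freshly isolated mouse blood (96%) with serial dilutions up to 32 μM. Live motile parasites counted by light microscopy in a Neubauer chamber, giving an IC50 for each exposure time.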

[12] = test system: Trypanosoma cruzi; test: Antitrypanosomal activity against bloodstream forms of Trypanosoma cruzi Y after 24 hrs by light microscopy; type: functional, organism-based
How it was run: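 Bloodstream trypomastigotes from infected Swiss mice at peak parasitemia, 5.0 × 10^6 cells/ml in RPMI 1640 with 5% FBS. Exposed at 37°C to serial dilutions from 0 to 32 μM. Motile live parasites counted by light microscopy in a Neubauer chamber, then IC50 calculated.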

[13] = test system: Trypanosoma cruzi; test: Antitrypanosomal activity against bloodstream forms of Trypanosoma cruzi Y after 2 hrs by light microscopy in presence of 96% mouse blood; type: functional, organism-based; how it was run: as §3
[14] = test system: Trypanosoma cruzi; test: Antitrypanosomal activity against Trypanosoma cruzi Columbian bloodstream forms infected in C3H mouse assessed as reduction in parasite-induced weight loss at 50 mg/kg/day, ip administered 5 days postinfection for 10 consecutive days measured after 120 days; type: functional, organism-based; how it was run: as §2
[15] = test system: Trypanosoma cruzi; test: Selectivity ratio of IC50 for Trypanosoma cruzi Y bloodstream forms to IC50 for Trypanosoma cruzi Y amastigotes; type: functional
[16] = test system: Trypanosoma cruzi; test: Antitrypanosomal activity against Trypanosoma cruzi Y bloodstream forms infected in Swiss-Webster mouse assessed as survival of mouse at 50 mg/kg/day, ip administered 8 days postinfection measured on day 120; type: functional, organism-based
How it was run: (§4)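 Male Swiss mice infected i.p. with 10^4 Y strain bloodstream forms. Given 0.2 ml i.p. at 5 and 8 dpi, or daily for 10 days from 5 dpi; reference drug given by gavage. Parasitemia measured by the Pizzi-Brener method, cumulative mortality checked daily to 120 dpi, n ≥ 6 per group.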

[17] = test system: Mus musculus; test: Toxicity in […](H-2k) mouse assessed as effect on GPT level at 100 mg/kg/day, […]; type: organism-based; conditions: in vivo
[18] = test system: Trypanosoma cruzi; test: Antitrypanosomal activity against Trypanosoma cruzi Y bloodstream forms infected in Swiss-Webster mouse assessed as survival rate of mouse at 100 mg/kg/day, ip administered 8 days postinfection measured on day 120; type: functional; conditions: route intraperitoneal
How it was run: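 Every-other-day i.p. dosing (5 doses, each 48 h apart) of 100 mg/kg/day in male Swiss mice inoculated with 10^4 Y-strain bloodstream trypomastigotes, n ≥ 6 parasitemia-positive animals. Mortality recorded daily up to 120 dpi as cumulative percentage.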

[19] = test system: Mus musculus; test: Toxicity in male Swiss-Webster mouse assessed as mortality at cumulative dose of 200 mg/kg, ip measured after 48 hrs; type: organism-based; parameters: dose 200 mg/kg, route intraperitoneal; conditions: in vivo
How it was run: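 Uninfected 8–10-week-old female and male Swiss Webster and C3H/He (H-2k) mice injected i.p. on day 1 every 2 h with escalating doses: 5, 15, 30, 50 and 100 mg/kg (cumulative 20, 50, 100, 200 mg/kg). Toxic and subtoxic signs inspected on days 2–3 per OECD guidelines; tolerated dose set at 48 h.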

[20] = test system: Trypanosoma cruzi; test: Antitrypanosomal activity against Trypanosoma cruzi Y bloodstream forms infected in Swiss-Webster mouse assessed as decrease in parasite load at 25 mg/kg/day, ip administered 5 days postinfection for 10 consecutive days measured after 8 days; type: functional; parameters: scale not given: the % may be the effect or the level left; conditions: route intraperitoneal; how it was run: as §4
[21] = test system: Trypanosoma cruzi; test: Antitrypanosomal activity against bloodstream forms of Trypanosoma cruzi Y infected in Swiss mouse cardiomyocytes assessed as intracellular parasitemia at 10.6 uM after 72 hrs by Pizzi-Brener method; type: functional, organism-based

For CC(C)Oc1cc(NC(=N)c2ccccn2)ccc1-c1ccc(-c2ccc(NC(=N)c3ccccn3)cc2OC(C)C)o1, the Activity [1] was “Active”, the Activity [2] was 94% and the Activity [3] was 78%. The Activity [4] was “inactive”, the Activity [5] was 100% and the CC50 [6] was greater than 10600 nM. The pIC50 [7] was 6.15, the Activity [8] was 75% and the Activity [9] was 100%. The Activity [10] was “inactive”, the pIC50 [11] was 7.22 and the pIC50 [12] was 6.96. The pIC50 [13] was 6.25, the Activity [14] was “Active” and the Selectivity ratio [15] was >533 and 714. For the same molecule, the Activity [16] was “Active”, the Activity [17] was “Non-toxic” and the Activity [18] was 60%. The Activity [19] was “Non-toxic”, the Activity [20] was 88% and the pIC50 [21] was 7.60.
